In ChEMBL document CHEMBL3877290, “Targeting the entry region of Hsp90's ATP binding pocket with a novel 6,7-dihydrothieno[3,2-c]pyridin-5(4H)-yl amide” (Eur J Med Chem, 2016):
The source made the active and inactive calls. The calls are words filed in the database; no cut-off is given here.

How the values were obtained:
[1] = molecular target: Heat shock protein HSP 90-alpha (Homo sapiens, UniProt P07900); experiment: Inhibition of fluorescein isothiocyanate labeled geldanamycin binding to N-terminal domain of full length human recombinant Hsp90alpha expressed in Escherichia coli BL21 (DE3) after 14 hrs by fluorescence polarization assay
[2] = Antiproliferative activity against Her2-overexpressing human SKBR3 cells after 1 to 3 days by MTS assay; assay type: functional; conditions: SK-BR-3
Outline: (§1)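 Cells seeded at 3 × 10^3 (Skbr3) or 2 × 10^3 (H1975) per well and left to attach overnight, then exposed to varying compound concentrations or 1% DMSO vehicle at 37 °C for 1, 2 and 3 days. Viability read by MTS colorimetric assay at 490 nm and expressed as percent of DMSO-only absorbance. Skbr3 in RPMI 1640 with 25 mM HEPES; H1975 in RPMI 1640 with L-glutamine; both with 10% FBS and penicillin/streptomycin.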

[3] = Antiproliferative activity against gefitinib-resistant human NCI-H1975 cells after 1 to 3 days by MTS assay; assay type: functional; outline: as §1
NCI-H1975 [4] = experiment: cells; conditions: Homo sapiens, NCI-H1975, 24 h, read-out: Activity
CYP3A = CYP3A (Homo sapiens, UniProt P08684+P20815+P24462+Q9HB55); experiment: Inhibition of CYP3A in human liver microsomes assessed as midazolam 1'-hydroxylation by LC/MS/MS analysis; assay type: ADME; conditions: probe midazolam (1'-hydroxylation)
Outline: (§2)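 Pooled human liver microsomes incubated without and with compound at 0–50 µM final (acetonitrile below 0.5%); probe activities in cocktail incubation: phenacetin O-deethylation (CYP1A2), tolbutamide 4-hydroxylation (2C9), omeprazole hydroxylation (2C19), dextromethorphan O-demethylation (2D6), midazolam 1'-hydroxylation (3A). Metabolites quantified by tandem mass spectrometry; duplicates; IC50 derived.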

[5] = molecular target: T1, Heat shock protein HSP90 (Homo sapiens) (UniProt P07900+P08238); conditions: NCI-H1975, 0.05 to 2 uM
NCI-H1975 [6] = experiment: Induction of apoptosis in gefitinib-resistant human NCI-H1975 cells assessed as viable cells at 0.5 uM after 24 hrs by Annexin V-FITC/propidium iodide staining based flow cytometry (reference value: 92.68%); assay type: functional; conditions: NCI-H1975, 24 h, read-out: Activity
[7] = molecular target: T1, Heat shock protein HSP90 (Homo sapiens); conditions: NCI-H1975, 0.05 to 2 uM; remark: listed apart in the source
Mus musculus [8] = experiment: Decrease of Akt level in human NCI-H1975 cells xenografted in NOD-scid IL2Rgamma-null mouse at 10 mg/kg, ip administered daily followed by weekend rest for 2 weeks by immunohistochemical analysis; assay type: functional, organism-based
[9] = molecular target: T1, Heat shock protein HSP90 (Homo sapiens); conditions: NCI-H1975, 0.05 to 2 uM; remark: listed apart in the source
Cytochrome P450 2C9 = Cytochrome P450 2C9 (Homo sapiens, UniProt P11712); experiment: Inhibition of CYP2C9 in human liver microsomes assessed as tolbutamide 4-methylhydroxylation by LC/MS/MS analysis; assay type: ADME; outline: as §2
Sequence of Cytochrome P450 2C9 (P11712 whole entry): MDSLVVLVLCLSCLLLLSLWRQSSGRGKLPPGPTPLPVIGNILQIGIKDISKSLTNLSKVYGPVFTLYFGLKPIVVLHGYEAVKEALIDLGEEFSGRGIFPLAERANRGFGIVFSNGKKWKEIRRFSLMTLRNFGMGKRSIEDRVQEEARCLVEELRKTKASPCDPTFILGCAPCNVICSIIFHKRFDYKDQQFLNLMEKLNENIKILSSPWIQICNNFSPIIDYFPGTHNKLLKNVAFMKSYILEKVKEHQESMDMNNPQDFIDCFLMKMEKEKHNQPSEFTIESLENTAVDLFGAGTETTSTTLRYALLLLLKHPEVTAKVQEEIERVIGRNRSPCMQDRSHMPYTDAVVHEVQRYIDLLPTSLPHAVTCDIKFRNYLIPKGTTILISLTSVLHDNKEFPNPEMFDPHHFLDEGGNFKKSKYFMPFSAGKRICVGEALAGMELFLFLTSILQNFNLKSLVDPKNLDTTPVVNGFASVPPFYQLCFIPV

[10] = molecular target: T1, Heat shock protein HSP90 (Homo sapiens); conditions: NCI-H1975, 0.05 to 2 uM; remark: listed apart in the source
Cytochrome P450 2C19 = Cytochrome P450 2C19 (Homo sapiens, UniProt P33261); experiment: Inhibition of CYP2C19 in human liver microsomes assessed as omepraozle hydroxylation by LC/MS/MS analysis; assay type: ADME; outline: as §2
Sequence of Cytochrome P450 2C19 (P33261 whole entry): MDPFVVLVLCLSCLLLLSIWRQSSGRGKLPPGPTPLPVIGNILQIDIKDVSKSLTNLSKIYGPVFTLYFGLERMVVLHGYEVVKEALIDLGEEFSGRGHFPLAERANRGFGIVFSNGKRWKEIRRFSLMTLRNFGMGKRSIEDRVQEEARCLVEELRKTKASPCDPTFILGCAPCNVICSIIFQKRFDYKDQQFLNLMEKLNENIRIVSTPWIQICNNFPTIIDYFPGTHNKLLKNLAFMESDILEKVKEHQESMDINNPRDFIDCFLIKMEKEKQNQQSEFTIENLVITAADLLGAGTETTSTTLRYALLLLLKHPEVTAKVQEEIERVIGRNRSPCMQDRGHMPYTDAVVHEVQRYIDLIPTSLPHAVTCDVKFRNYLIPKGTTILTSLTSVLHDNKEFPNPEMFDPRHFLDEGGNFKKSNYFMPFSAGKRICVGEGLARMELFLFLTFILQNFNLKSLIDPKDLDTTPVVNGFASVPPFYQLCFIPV

[11] = Effect on beta-actin level in gefitinib-resistant human NCI-H1975 cells at 0.05 to 2 uM after 24 hrs by Western blot analysis; assay type: ADME, cell-based; conditions: nci-h1975, 24 h
Outline: (§3)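 H1975 cells seeded 1 × 10^6 per 100 mm dish, attached overnight, exposed 24 h to 0.05, 0.1, 0.5, 1 and 2 µM compound, with 1% DMSO and 1 µM geldanamycin as controls. Lysed in Tris-HCl pH 7.6/NaCl/NP-40/deoxycholate/SDS buffer; 30 µg per lane SDS-PAGE, PVDF, 5% milk block, specific antibodies (PARP, caspase 3, cleaved caspase 3/8, β-actin), HRP secondary, ECL detection.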

NCI-H1975 [12] = experiment: Antitumor activity against human NCI-H1975 cells xenografted in NOD-scid IL2Rgamma-null mouse assessed as tumor growth inhibition at 10 mg/kg, ip administered daily followed by weekend rest for 2 weeks measured twice per week during compound dosing; assay type: functional, organism-based
NCI-H1975 [13] = experiment: Induction of apoptosis in gefitinib-resistant human NCI-H1975 cells assessed as necrotic cells at 0.5 uM after 24 hrs by Annexin V-FITC/propidium iodide staining based flow cytometry (reference value: 2.68%); assay type: functional
Cytochrome P450 2D6 = Cytochrome P450 2D6 (Homo sapiens, UniProt P10635); experiment: Inhibition of CYP2D6 in human liver microsomes assessed as dextromethorphan O-demethylation by LC/MS/MS analysis; assay type: ADME; outline: as §2
Sequence of Cytochrome P450 2D6 (P10635 whole entry): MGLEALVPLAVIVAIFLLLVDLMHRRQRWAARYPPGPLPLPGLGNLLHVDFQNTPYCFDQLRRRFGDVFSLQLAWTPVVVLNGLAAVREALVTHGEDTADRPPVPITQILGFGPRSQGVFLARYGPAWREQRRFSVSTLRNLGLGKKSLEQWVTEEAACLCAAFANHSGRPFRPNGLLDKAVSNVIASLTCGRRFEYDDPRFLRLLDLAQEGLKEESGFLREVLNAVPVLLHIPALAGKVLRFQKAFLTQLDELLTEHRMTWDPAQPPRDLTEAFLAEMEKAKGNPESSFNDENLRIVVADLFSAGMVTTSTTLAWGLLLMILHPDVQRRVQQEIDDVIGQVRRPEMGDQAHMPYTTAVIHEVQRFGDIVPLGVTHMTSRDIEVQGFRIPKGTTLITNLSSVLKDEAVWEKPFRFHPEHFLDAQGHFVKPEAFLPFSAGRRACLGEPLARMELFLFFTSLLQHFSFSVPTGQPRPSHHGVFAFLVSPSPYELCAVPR

[14] = molecular target: T1, Heat shock protein HSP90 (Homo sapiens); conditions: NCI-H1975, 0.05 to 2 uM; remark: listed apart in the source
NCI-H1975 [15] = experiment: Induction of apoptosis in gefitinib-resistant human NCI-H1975 cells assessed as cleavage of caspase 8 at 0.5 uM after 24 hrs by Western blot analysis; assay type: functional, cell-based; outline: as §3
Mus musculus [16] = experiment: Toxicity in NOD-scid IL2Rgamma-null mouse xenografted with human NCI-H1975 cells assessed as body weight loss at 10 mg/kg, ip administered daily followed by weekend rest for 2 weeks measured twice per week during compound dosing; assay type: organism-based; conditions: in vivo, 336 h
Outline: (§4)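 NSG mice (8 per group, randomised) received 2.0 × 10^6 H1975 cells s.c. in the left flank on day zero. Dosing began once tumours reached 500 mm3: i.p. at 10 mg/kg or DMSO vehicle, daily with weekend rest, for 2 weeks. Body weight tracked and deaths recorded during treatment. Housing in individually ventilated cages at 25±2 °C with a 12 h light-dark cycle.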

[17] = molecular target: T1, Heat shock protein HSP90 (Homo sapiens); conditions: NCI-H1975, 0.05 to 2 uM; remark: listed apart in the source
Mus musculus [18] = experiment: Toxicity in NOD-scid IL2Rgamma-null mouse xenografted with human NCI-H1975 cells assessed as mortality at 10 mg/kg, ip administered daily followed by weekend rest for 2 weeks measured twice per week during compound dosing; assay type: organism-based; conditions: in vivo, 336 h; outline: as §4
NCI-H1975 [19] = experiment: Induction of apoptosis in gefitinib-resistant human NCI-H1975 cells assessed as late apoptotic cells at 0.5 uM after 24 hrs by Annexin V-FITC/propidium iodide staining based flow cytometry (reference value: 2.79%); assay type: functional
NCI-H1975 [20] = experiment: Induction of apoptosis in gefitinib-resistant human NCI-H1975 cells assessed as early apoptotic cells at 0.5 uM after 24 hrs by Annexin V-FITC/propidium iodide staining based flow cytometry (reference value: 1.85%); assay type: functional
NCI-H1975 [21] = experiment: Induction of apoptosis in gefitinib-resistant human NCI-H1975 cells assessed as cleavage of PARP at 0.5 uM after 24 hrs by Western blot analysis; assay type: functional, cell-based; outline: as §3
Cytochrome P450 1A2 = molecular target: T2, Cytochrome P450 1A2 (Homo sapiens, UniProt P05177); experiment: Inhibition of CYP1A2 in human liver microsomes assessed as phenacetin O-deethylation by LC/MS/MS analysis; assay type: ADME; outline: as §2
T2 sequence (P05177 whole entry): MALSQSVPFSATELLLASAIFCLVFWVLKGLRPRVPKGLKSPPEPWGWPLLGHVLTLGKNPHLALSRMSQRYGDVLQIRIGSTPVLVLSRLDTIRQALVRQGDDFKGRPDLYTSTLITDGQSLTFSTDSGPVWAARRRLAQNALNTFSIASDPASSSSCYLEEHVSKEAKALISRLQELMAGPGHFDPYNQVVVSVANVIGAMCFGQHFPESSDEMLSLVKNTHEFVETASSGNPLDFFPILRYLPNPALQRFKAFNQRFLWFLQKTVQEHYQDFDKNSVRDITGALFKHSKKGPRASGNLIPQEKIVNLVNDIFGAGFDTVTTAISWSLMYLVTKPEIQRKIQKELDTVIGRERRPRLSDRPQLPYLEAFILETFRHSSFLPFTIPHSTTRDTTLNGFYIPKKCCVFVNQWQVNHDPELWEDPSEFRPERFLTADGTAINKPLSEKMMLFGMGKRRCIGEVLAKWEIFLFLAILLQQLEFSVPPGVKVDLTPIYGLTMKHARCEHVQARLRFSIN

NCI-H1975 [22] = experiment: Induction of apoptosis in gefitinib-resistant human NCI-H1975 cells assessed as cleavage of caspase 3 at 0.5 uM after 24 hrs by Western blot analysis; assay type: functional, cell-based; outline: as §3

O=C(c1cc(Cl)c(O)cc1O)N1CCN(c2ccccc2)CC1
IC50 [1]: 0.481 µM
GI50 [2]: 9.3 µM
GI50 [3]: 19.1 µM

O=C(Nc1ccccc1)c1cc(Cl)c(O)cc1O
IC50 [1]: > 1 µM
GI50 [3]: > 50 µM

COC1=C2C[C@@H](C)C[C@H](OC)[C@H](O)[C@@H](C)/C=C(\C)[C@H](OC(N)=O)[C@@H](OC)/C=C\C=C(/C)C(=O)NC(=CC1=O)C2=O [GELDANAMYCIN]
GI50 [2]: 0.43 µM
GI50 [3]: 0.56 µM
viability at 1 µM (NCI-H1975 [4]): 65.7%

CC(C)c1cc(C(=O)N2CCc3sccc3C2)c(O)cc1O
IC50 (CYP3A): > 50 µM
inhibition [5]: Active
viability at 0.5 µM (NCI-H1975 [6]): 83.9%
inhibition [7]: Active
Activity (Mus musculus [8]): Active
inhibition [9]: Active
IC50 (Cytochrome P450 2C9): > 50 µM
inhibition [10]: Active
IC50 (Cytochrome P450 2C19): > 50 µM
Activity [11]: Non-Toxic
TGI (NCI-H1975 [12]): Active
Activity (NCI-H1975 [13]): 3.67%
IC50 (Cytochrome P450 2D6): > 50 µM
inhibition [14]: Active
IC50 [1]: 0.0503 µM
Activity (NCI-H1975 [15]): Active
GI50 [2]: 0.11 µM
Activity (Mus musculus [16]): Non-Toxic
inhibition [17]: Active
GI50 [3]: 0.31 µM
Activity (Mus musculus [18]): Non-Toxic
Activity (NCI-H1975 [19]): 3.77%
viability at 1 µM (NCI-H1975 [4]): 76%
Activity (NCI-H1975 [20]): 8.67%
Activity (NCI-H1975 [21]): Active
IC50 (Cytochrome P450 1A2): > 50 µM
Activity (NCI-H1975 [22]): Active

O=C(c1cc(Cl)c(O)cc1O)N1CCc2ccsc2C1
IC50 [1]: 0.136 µM
GI50 [2]: 5.4 µM
GI50 [3]: 8.7 µM

O=C(c1cc(Cl)c(O)cc1O)N1CCc2ccccc2C1
IC50 [1]: 0.183 µM
GI50 [2]: 7.1 µM
GI50 [3]: 19.9 µM

O=C(Nc1ccc(O)cc1)c1cc(Cl)c(O)cc1O
IC50 [1]: > 1 µM
GI50 [3]: > 50 µM

Oc1cc(O)c(-c2nc3ccccc3o2)cc1Cl
IC50 [1]: > 1 µM
GI50 [2]: > 50 µM
GI50 [3]: > 50 µM
